In brackets after ≈: the same amount, converted by molar mass. Activity calls are given as the source filed them. No cut-off for these calls is given here.
How the values were obtained:
[1] = Cmax in Han Wistar rat at 10 mg/kg, po by LCMS/MS method; type: ADME, organism-based; parameters: dose 10 mg/kg, route oral; conditions: in vivo
[2] = target: T1, Cytochrome P450 3A5 (Homo sapiens, UniProt P20815); assay: Induction of CYP3A5 activation in human hepatocytes at 10 uM incubated for 48 hrs using testosterone substrate relative to rifampicin; type: ADME, cell-based, Hepatocyte
Procedure, shortened: (§1)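 Human hepatocyte CYP3A induction, testosterone probe with 6-β-hydroxytestosterone as marker; activity expressed as % of the rifampicin response; hepatocytes from two donors tested.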

[3] = target: Sphingosine 1-phosphate receptor 1 (Homo sapiens, UniProt P21453); assay: Antagonist activity against human S1P1 receptor expressed in human U2OS cells co-expressing GFP assessed as inhibition of S1P-induced receptor translocation; type: cell-based
Procedure, shortened: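 Cellular S1P1 translocation (internalization) assay with antagonist; EC50 reported as mean of at least three separate determinations ± standard deviation.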

[4] = Intrinsic clearance in human hepatocytes assessed per 10^6 cells at 1 uM after 0.5 to 120 mins by LCMS/MS method; type: ADME, cell-based, Hepatocyte; conditions: read-out: CLH
[5] = Unbound fraction in dog plasma at 10 uM by LCMS/MS detection based equilibrium dialysis method; type: ADME, cell-free, Canis lupus familiaris
[6] = Oral bioavailability in Han Wistar rat at 10 mg/kg by LCMS/MS method; type: ADME, organism-based; conditions: in vivo
[7] = Unbound fraction in human plasma at 10 uM by LCMS/MS detection based equilibrium dialysis method; type: ADME, cell-free
[8] = Aqueous equilibrium solubility in pH 7.4 phosphate buffer incubated for 24 hrs by HPLC-UV and MS method; type: physicochemical
[9] = target: T2, Cytochrome P450 1A2 (Homo sapiens, UniProt P05177); assay: Inhibition of CYP1A2 in human liver microsomes incubated for 5 mins in presence of NADPH and specific substrates by LC/MS/MS method; type: ADME
T2 sequence (P05177 whole entry): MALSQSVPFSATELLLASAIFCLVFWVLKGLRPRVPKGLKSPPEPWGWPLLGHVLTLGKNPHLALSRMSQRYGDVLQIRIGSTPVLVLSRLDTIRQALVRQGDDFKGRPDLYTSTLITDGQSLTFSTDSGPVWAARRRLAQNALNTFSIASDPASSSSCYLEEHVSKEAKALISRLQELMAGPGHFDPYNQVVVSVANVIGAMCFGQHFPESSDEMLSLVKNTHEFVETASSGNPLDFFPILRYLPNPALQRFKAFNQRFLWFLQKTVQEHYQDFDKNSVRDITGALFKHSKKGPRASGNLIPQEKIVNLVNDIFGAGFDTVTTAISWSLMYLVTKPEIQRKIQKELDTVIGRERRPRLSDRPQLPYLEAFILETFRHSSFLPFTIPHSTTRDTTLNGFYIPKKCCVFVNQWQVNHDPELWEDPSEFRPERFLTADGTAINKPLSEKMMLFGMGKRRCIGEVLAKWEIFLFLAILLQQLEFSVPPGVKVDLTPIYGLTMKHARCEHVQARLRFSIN

[10] = Intrinsic clearance in dog hepatocytes assessed per 10^6 cells at 1 uM after 0.5 to 120 mins by LCMS/MS method; type: ADME, cell-based, Canis lupus familiaris, Hepatocyte; conditions: read-out: CLH
[11] = system: Mus musculus; assay: Inhibition of FGF-S1P-stimulated angiogenesis in 129s1/SvImJ mouse assessed as reduction in hemoglobin level at 10 mg/kg, po administered once-daily for 4 days by spectrophotometry based matrigel plug angiogenesis assay; type: functional, organism-based
Procedure, shortened: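 Matrigel (0.5 mL) with 2 µg/mL β-FGF and 1 µM S1P injected subcutaneously in the ventral region of female 129s1/SvImJ mice. Oral dosing at 10 mg/kg once daily on days 5-8 post-implant (5 per cohort); vehicle 0.5% HPMC, 0.1% Tween 80. Controls also include Matrigel without factors. Hemoglobin per gram of plug gel quantified.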

[12] = target: T1, Cytochrome P450 3A5; assay: Inhibition of CYP3A5 in human liver microsomes incubated for 5 mins in presence of NADPH and specific substrates by LC/MS/MS method; type: ADME
[13] = target: Cytochrome P450 2C19 (Homo sapiens, UniProt P33261); assay: Inhibition of CYP2C19 in human liver microsomes incubated for 5 mins in presence of NADPH and specific substrates by LC/MS/MS method; type: ADME
[14] = Unbound fraction in rat plasma at 10 uM by LCMS/MS detection based equilibrium dialysis method; type: ADME, cell-free
[15] = target: T3, Cytochrome P450 3A4 (Homo sapiens, UniProt P08684); assay: Inhibition of CYP3A4 in human liver microsomes incubated for 5 mins in presence of NADPH and specific substrates by LC/MS/MS method; type: ADME
[16] = target: Cytochrome P450 2C9 (Homo sapiens, UniProt P11712); assay: Inhibition of CYP2C9 in human liver microsomes incubated for 5 mins in presence of NADPH and specific substrates by LC/MS/MS method; type: ADME
[17] = target: Cytochrome P450 2D6 (Homo sapiens, UniProt P10635); assay: Inhibition of CYP2D6 in human liver microsomes incubated for 5 mins in presence of NADPH and specific substrates by LC/MS/MS method; type: ADME
[18] = target: T4, Nuclear receptor subfamily 1 group I member 2 (Homo sapiens, UniProt O75469); assay: Activation of human PXR expressed in human HepG2 cells co-expressing CYP3A4 assessed as CYP3A4 activation at 10 uM by luciferase reporter gene assay relative to rifampicin; type: ADME, cell-based; conditions: hepg2, 10 µM
T4 sequence (O75469 whole entry): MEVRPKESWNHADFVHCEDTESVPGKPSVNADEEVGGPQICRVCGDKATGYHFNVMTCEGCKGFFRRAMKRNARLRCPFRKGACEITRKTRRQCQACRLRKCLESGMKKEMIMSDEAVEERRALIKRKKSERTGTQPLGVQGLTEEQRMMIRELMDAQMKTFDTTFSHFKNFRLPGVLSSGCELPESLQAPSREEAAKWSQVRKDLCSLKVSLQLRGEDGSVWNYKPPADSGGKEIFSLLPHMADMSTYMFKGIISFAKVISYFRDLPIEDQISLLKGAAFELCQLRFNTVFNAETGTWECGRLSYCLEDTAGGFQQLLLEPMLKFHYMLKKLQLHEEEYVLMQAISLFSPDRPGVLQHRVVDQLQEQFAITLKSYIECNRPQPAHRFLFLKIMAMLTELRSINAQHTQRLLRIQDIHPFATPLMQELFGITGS
Procedure, shortened: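 Single-concentration PXR reporter gene screen, compound at 10 μM; activation expressed as a percentage of the response to rifampicin, also at 10 μM.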

[19] = Intrinsic clearance in mouse hepatocytes assessed per 10^6 cells at 1 uM after 0.5 to 120 mins by LCMS/MS method; type: ADME, cell-based, Hepatocyte; conditions: read-out: CLH
[20] = Lipophilicity, log D of the compound at pH 7.4; type: physicochemical; conditions: buffer
[21] = target: T3, Cytochrome P450 3A4; assay: Induction of CYP3A4 activation in human hepatocytes at 10 uM incubated for 48 hrs using testosterone substrate relative to rifampicin; type: ADME, cell-based, Hepatocyte; procedure, shortened: as §1
[22] = Unbound fraction in mouse plasma at 10 uM by LCMS/MS detection based equilibrium dialysis method; type: ADME, cell-free
[23] = Intrinsic clearance in rat hepatocytes assessed per 10^6 cells at 1 uM after 0.5 to 120 mins by LCMS/MS method; type: ADME, cell-based, Hepatocyte; conditions: read-out: CLH
[24] = system: Calu-6; assay: Antitiumor activity against human Calu6 cells xenografted in NCr mouse assessed as tumor growth at 20 mg/kg, po bid dosed on day 13 to 32

T1 sequence (P20815 whole entry): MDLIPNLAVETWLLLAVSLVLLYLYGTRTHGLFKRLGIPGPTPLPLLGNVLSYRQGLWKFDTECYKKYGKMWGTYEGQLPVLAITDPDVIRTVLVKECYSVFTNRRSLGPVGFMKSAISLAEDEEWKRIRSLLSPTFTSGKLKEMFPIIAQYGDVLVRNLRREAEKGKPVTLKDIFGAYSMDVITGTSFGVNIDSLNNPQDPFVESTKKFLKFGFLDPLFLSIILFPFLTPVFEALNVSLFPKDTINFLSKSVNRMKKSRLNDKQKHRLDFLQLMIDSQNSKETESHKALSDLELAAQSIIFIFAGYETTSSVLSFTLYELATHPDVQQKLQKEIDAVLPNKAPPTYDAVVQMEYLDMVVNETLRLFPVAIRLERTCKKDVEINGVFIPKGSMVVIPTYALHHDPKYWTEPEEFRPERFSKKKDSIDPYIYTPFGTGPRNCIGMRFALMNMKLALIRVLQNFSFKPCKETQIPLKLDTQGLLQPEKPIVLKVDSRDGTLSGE
T3 sequence (P08684 whole entry): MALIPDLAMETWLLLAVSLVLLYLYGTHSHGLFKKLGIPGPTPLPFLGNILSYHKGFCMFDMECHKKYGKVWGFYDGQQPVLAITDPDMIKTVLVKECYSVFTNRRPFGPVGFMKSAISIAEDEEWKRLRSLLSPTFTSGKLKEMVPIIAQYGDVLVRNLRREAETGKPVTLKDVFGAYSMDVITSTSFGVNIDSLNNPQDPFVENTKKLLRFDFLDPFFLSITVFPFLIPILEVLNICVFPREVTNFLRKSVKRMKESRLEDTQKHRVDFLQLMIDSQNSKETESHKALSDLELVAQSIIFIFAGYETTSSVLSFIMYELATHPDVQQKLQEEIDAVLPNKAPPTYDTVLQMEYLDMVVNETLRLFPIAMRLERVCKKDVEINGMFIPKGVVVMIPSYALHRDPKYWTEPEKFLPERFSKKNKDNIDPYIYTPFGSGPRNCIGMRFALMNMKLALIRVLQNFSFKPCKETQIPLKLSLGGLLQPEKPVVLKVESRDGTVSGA
Chain of Cytochrome P450 2D6 (P10635 whole entry): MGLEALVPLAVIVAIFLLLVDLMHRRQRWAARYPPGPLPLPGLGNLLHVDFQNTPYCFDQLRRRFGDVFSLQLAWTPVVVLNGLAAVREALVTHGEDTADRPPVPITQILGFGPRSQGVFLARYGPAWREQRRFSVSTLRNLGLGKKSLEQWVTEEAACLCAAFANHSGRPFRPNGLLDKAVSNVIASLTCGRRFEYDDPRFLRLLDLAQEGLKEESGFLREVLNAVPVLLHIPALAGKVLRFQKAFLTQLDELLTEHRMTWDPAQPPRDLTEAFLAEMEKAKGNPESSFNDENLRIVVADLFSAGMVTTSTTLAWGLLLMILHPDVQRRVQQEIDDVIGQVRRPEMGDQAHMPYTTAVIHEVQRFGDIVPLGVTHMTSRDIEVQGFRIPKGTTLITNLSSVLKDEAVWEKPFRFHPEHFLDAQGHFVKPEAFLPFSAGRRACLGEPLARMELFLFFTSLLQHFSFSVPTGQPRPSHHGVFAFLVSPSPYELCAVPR
Chain of Cytochrome P450 2C9 (P11712 whole entry): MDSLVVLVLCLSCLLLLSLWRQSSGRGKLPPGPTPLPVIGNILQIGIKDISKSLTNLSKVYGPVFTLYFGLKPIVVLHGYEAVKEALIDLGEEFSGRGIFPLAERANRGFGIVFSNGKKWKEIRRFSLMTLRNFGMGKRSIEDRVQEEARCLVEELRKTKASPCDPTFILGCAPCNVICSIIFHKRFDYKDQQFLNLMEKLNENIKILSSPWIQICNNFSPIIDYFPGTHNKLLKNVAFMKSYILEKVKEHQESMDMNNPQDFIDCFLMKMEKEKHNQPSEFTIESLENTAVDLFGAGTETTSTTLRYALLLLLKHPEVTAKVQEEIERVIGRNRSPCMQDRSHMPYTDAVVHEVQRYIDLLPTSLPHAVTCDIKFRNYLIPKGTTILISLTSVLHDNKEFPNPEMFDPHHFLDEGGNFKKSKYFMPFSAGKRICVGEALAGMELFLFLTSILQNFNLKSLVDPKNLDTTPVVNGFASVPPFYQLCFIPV
Chain of Sphingosine 1-phosphate receptor 1 (P21453 whole entry): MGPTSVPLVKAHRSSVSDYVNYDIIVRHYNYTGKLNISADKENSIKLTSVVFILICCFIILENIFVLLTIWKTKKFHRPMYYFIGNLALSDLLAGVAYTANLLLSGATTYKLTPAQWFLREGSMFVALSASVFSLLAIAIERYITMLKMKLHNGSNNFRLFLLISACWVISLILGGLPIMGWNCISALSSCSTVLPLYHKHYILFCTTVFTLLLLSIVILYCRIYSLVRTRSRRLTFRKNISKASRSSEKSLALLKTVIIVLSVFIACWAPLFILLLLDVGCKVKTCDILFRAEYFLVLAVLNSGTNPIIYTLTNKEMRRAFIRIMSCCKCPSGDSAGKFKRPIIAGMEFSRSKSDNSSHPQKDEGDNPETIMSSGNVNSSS
Chain of Cytochrome P450 2C19 (P33261 whole entry): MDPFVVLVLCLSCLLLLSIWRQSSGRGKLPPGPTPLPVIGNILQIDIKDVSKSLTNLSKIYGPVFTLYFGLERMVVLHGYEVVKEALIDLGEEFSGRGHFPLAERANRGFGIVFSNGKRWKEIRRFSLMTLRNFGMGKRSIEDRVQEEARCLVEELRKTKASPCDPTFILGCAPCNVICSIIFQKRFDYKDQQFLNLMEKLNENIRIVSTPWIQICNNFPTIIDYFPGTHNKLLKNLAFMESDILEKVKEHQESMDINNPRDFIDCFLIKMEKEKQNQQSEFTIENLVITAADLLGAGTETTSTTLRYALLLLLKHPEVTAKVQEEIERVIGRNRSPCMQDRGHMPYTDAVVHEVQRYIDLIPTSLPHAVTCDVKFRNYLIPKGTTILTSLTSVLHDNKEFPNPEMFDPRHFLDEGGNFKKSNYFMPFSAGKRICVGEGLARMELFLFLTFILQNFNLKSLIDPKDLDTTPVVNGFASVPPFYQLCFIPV

| Cmax [1] | Activity [2] | EC50 [3] | hepatocyte CLint at 1 µM [4] | fraction unbound at 10 µM [5] | bioavailability [6] | fraction unbound at 10 µM [7] | solubility thermodynamic at 24 h [8] | IC50 [9] | hepatocyte CLint at 1 µM [10] | IC50 [12] | IC50 [13] | fraction unbound at 10 µM [14] | IC50 [15] | IC50 [16] | IC50 [17] | Activity [18] | hepatocyte CLint at 1 µM [19] | logD [20] | SMILES | inhibition [11] | also measured |
| --- | --- | --- | --- | --- | --- | --- | --- | --- | --- | --- | --- | --- | --- | --- | --- | --- | --- | --- | --- | --- | --- |
| 21.7 µM | < 40% | 0.004 µM | 0.2 µL/min/1e6 cells | 0.5 | 93% | 0.19 | > 1000 µM | > 20 µM | 1.7 µL/min/1e6 cells | > 20 µM | > 20 µM | 0.18 | > 20 µM | > 20 µM | > 20 µM | 20% | 2.5 µL/min/1e6 cells | 1.6 | CCn1c([C@@H](C)NS(=O)(=O)c2ccc(C#N)nc2)nc2cnc(C3CC3)cc21 | Active | Activity [21]: < 40%; fraction unbound at 10 µM [22]: 0.41; hepatocyte CLint at 1 µM [23]: 3.9 µL/min/1e6 cells |
| 13.3 µM | < 40% | 0.007 µM | 1.2 µL/min/1e6 cells | 0.36 | 87% | 0.24 | 765 µM (≈ 325 µg/mL) | > 20 µM | 2.4 µL/min/1e6 cells | > 20 µM | > 20 µM | 0.32 | > 20 µM | > 20 µM | > 20 µM | 15% | 0.3 µL/min/1e6 cells | 1.3 | CCn1c([C@@H](C)NS(=O)(=O)c2ccc(C#N)nc2)nc2cnc(C(F)(F)F)cc21 | Active | growth inhibition (GI) [24]: inactive; Activity [21]: < 40%; fraction unbound at 10 µM [22]: 0.53; hepatocyte CLint at 1 µM [23]: 2.1 µL/min/1e6 cells |
